From paper PMC4969713 (Journal of Alzheimer's Disease, 2016)
“And” between values parts separate entries of the source, which are not always exact repeats. Identical values can stand only once. Counter-ions that a name gives are not always drawn. Like-named read-outs stand apart in the source and are kept apart here.

Tests used:
hKvLQT1-hminK (IKs) = hKvLQT1-hminK (IKs) (Homo sapiens, UniProt P51787); test: Cardiac channel inhibition, IKs; assay type: cell-based
Adrenergic α2A = Adrenergic α2A (Homo sapiens, UniProt P08913); test: Radioligand competition, adrenergic α2A; assay type: binding; settings: Ki
guinea pigs = test: Q-T interval, guinea pigs; assay type: in vivo; settings: 10 mg/kg IP
BALB/c mice [1] = test: Porsolt forced swim test; assay type: in vivo; settings: AVN-101 0.05 mg/kg IP once daily for 4 days
5-HT5A receptor = 5-HT5A receptor (Homo sapiens, UniProt P47898); test: Radioligand binding competition, 5-HT5A
Adrenergic α2B = Adrenergic α2B (Homo sapiens, UniProt P18089); test: Radioligand competition, adrenergic α2B; assay type: binding
male BALB/c mice [2] = test: Elevated Plus-Maze; assay type: in vivo; settings: IP; Buspirone 5 mg/kg; M2 0.05, 0.5, 1.0, 5.0 mg/kg
How it was run: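 Elevated plus-maze in mice. Read-outs were open/closed arm time ratio, open/closed visit ratio, defecations and total visits. Each treated group was compared with the placebo group by Student t-test.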

male BALB/c mice [3] = test: Novel object recognition, MK-801-induced; assay type: in vivo; settings: 0.2 mg/kg MK-801; memantine 10 mg/kg; SB-742457 0.2 or 1.0 mg/kg
How it was run: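 All drugs were dissolved in saline and given IP; control animals received saline vehicle. Each group had at least 8 male BALB/c mice. Read-out was novel object recognition index, reported as mean ± SE.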

5-HT7 receptor = 5-HT7 receptor (Homo sapiens, UniProt P34969); test: Radioligand binding competition, 5-HT7
5-HT1A receptor = 5-HT1A receptor (Homo sapiens, UniProt P08908); test: Radioligand binding competition, 5-HT1A
[4] = Median lethal dose after single administration; set-up: species or system mice; settings: male, CD1, mouse, in vivo
How it was run: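 Male CD1 mice received a single dose of test compound in saline, IP at 80–200 mg/kg or orally at 200–700 mg/kg. Each dose went to a separate group (n = 6). LD50 with standard error was derived by probit analysis.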

Caco-2 permeability = settings: human
CYP2D6 = CYP2D6 (Homo sapiens, UniProt P10635); test: Metabolism by recombinant CYP2D6; assay type: in vitro ADME
male BALB/c mice [5] = test: Passive avoidance, scopolamine-induced amnesia, mice; assay type: in vivo
BALB/c mice [6] = test: Passive avoidance, MK-801-induced amnesia, mice; assay type: in vivo
[7] = Dialysis of diluted rat plasma against rat brain homogenate; assay type: in vitro ADME; settings: 1μM AVN-101 in 20% plasma vs brain homogenate
How it was run: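 A 48-well semi-permeable-membrane dialysis plate was used. Donor chamber held 20% rat plasma diluted in PBS with 1 μM test compound; acceptor chamber held rat brain homogenate. Both chambers were sampled at several time points, and samples were matrix-equilibrated by cross-adding the opposite matrix. Membrane-permeability controls used 20% plasma in both chambers or PBS in both chambers.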

CYP1A2 = CYP1A2 (Homo sapiens, UniProt P05177); test: Metabolism by recombinant CYP1A2; assay type: in vitro ADME
muscarinic M2 receptor = muscarinic M2 receptor (Homo sapiens, UniProt P08172); test: Target panel binding, muscarinic M2
[8] = Metabolism in rat microsomes; assay type: in vitro ADME; settings: for Remaining quantity: AVN-101 1 μM, RLM
[9] = biological target: calcium channels of N type (Homo sapiens, UniProt Q00975); test: Target panel binding, calcium channel N type
[10] = Stability in monkey blood plasma; assay type: in vitro ADME; settings: 30-min incubation, room temperature
histamine H2 receptor = histamine H2 receptor (Homo sapiens, UniProt P25021); test: Radioligand binding competition, histamine H2
[11] = biological target: norpinephrine transporter (Homo sapiens, UniProt P23975); test: Target panel binding, norpinephrine transporter
hKv4.3-hKCh1P2.2 (Ito) = hKv4.3-hKCh1P2.2 (Ito) (Homo sapiens, UniProt Q9UK17); test: Cardiac channel inhibition, Ito; assay type: cell-based
male Long Evans rats = test: Geller-Seifter conflict test; assay type: in vivo; settings: IV, 5 min before test
How it was run: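 Male Long Evans rats were food-deprived for 24 h, with at least 5 per group. Test compound was given IV via tail vein 5 min before testing. The test ran two 30-min sessions, unpunished and punished (conflict), with lever presses counted. Results were expressed as relative change versus the vehicle group.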

[12] = read-out: % Inhibition at 31.6μM

hKv4.3-hKCh1P2.2 (Ito), sequence (Q9UK17 whole entry): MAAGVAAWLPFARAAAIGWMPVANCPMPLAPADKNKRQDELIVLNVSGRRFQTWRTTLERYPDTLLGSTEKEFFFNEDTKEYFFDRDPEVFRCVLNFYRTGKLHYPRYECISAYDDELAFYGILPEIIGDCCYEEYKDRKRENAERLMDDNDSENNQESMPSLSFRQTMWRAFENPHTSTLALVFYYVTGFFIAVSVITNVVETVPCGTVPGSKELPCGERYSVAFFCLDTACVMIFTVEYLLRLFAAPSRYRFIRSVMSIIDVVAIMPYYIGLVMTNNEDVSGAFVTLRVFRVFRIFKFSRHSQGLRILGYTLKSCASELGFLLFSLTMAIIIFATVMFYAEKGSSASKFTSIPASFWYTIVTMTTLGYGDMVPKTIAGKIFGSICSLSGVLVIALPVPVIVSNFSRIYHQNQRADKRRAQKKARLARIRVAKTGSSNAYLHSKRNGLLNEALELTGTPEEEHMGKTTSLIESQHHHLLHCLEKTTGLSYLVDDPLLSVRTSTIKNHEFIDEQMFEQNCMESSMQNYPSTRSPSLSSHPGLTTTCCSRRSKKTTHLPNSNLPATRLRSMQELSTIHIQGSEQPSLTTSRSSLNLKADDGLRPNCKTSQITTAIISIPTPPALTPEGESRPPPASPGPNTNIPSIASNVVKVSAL
5-HT7 receptor, sequence (P34969 whole entry): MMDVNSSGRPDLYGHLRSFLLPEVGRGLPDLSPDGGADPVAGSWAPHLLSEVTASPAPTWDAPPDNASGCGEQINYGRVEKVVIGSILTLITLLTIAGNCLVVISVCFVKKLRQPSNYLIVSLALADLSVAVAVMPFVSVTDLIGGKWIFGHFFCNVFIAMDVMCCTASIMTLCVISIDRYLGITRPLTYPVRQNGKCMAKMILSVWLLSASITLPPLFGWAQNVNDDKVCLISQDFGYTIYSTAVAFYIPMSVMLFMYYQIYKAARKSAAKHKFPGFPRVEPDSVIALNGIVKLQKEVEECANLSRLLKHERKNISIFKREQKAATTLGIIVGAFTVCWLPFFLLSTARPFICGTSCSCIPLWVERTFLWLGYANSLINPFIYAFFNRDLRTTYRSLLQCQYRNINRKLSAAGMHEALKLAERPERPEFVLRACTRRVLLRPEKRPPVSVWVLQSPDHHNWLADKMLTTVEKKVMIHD
hKvLQT1-hminK (IKs), sequence (P51787 whole entry): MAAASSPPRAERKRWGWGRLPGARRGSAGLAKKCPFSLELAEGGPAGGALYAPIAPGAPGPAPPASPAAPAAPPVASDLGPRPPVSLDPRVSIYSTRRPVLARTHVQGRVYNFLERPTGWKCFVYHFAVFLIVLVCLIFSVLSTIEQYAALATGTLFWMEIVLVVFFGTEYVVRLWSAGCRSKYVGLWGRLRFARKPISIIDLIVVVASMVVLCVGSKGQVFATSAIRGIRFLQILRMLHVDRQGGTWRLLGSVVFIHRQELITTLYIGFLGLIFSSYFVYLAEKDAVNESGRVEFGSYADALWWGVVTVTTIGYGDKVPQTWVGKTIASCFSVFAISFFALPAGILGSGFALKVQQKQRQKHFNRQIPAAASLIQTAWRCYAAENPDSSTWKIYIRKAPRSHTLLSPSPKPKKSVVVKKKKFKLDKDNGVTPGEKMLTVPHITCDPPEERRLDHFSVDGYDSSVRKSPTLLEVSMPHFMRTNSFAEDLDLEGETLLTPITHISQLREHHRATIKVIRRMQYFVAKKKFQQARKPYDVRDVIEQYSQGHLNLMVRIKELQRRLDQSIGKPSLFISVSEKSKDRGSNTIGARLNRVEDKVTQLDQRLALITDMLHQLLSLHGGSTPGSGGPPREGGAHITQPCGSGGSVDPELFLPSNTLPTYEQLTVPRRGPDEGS
5-HT1A receptor, sequence (P08908 whole entry): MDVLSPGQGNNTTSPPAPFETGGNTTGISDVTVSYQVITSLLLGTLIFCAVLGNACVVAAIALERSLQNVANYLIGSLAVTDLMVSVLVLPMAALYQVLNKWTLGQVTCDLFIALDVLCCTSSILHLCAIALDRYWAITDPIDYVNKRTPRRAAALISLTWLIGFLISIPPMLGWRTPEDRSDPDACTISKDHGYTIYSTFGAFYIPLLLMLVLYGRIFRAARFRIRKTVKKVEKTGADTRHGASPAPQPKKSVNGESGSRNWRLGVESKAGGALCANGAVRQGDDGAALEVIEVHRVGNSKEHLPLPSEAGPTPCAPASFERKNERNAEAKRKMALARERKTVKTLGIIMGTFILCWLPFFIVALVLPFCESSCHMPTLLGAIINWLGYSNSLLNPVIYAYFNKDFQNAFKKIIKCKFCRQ
norpinephrine transporter, sequence (P23975 whole entry): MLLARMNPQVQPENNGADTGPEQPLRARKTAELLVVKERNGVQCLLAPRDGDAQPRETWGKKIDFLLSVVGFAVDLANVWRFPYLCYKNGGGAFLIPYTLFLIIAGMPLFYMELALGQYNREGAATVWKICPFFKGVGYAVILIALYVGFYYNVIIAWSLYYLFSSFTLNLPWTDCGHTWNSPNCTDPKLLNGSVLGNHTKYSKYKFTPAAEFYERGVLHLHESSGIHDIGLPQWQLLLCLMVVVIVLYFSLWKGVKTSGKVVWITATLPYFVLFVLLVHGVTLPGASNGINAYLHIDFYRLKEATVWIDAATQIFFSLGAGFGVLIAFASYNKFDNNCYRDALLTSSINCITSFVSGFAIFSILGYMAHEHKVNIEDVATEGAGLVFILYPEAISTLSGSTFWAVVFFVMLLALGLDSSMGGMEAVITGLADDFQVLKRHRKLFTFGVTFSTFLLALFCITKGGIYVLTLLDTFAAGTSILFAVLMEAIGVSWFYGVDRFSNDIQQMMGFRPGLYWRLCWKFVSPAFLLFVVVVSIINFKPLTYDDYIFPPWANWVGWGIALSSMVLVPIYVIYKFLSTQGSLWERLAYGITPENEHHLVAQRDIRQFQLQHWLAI
histamine H2 receptor, sequence (P25021 whole entry): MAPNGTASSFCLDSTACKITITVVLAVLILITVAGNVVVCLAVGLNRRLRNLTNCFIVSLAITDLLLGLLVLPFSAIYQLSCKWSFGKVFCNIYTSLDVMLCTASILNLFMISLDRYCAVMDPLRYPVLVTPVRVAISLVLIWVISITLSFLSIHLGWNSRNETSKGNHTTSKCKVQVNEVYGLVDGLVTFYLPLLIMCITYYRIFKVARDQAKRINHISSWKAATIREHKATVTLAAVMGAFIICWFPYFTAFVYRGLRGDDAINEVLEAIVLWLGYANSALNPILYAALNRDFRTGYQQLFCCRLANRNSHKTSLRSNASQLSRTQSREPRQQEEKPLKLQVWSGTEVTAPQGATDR
5-HT5A receptor, sequence (P47898 whole entry): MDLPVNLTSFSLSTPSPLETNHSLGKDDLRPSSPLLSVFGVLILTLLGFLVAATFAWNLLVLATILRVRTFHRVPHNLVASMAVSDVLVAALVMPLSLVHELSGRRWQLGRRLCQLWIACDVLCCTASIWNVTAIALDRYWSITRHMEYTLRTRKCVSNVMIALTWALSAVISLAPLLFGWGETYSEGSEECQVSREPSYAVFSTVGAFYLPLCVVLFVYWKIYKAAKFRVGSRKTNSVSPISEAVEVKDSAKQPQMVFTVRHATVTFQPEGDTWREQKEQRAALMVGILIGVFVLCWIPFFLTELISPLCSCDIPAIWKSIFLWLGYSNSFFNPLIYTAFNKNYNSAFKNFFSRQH
CYP2D6, sequence (P10635 whole entry): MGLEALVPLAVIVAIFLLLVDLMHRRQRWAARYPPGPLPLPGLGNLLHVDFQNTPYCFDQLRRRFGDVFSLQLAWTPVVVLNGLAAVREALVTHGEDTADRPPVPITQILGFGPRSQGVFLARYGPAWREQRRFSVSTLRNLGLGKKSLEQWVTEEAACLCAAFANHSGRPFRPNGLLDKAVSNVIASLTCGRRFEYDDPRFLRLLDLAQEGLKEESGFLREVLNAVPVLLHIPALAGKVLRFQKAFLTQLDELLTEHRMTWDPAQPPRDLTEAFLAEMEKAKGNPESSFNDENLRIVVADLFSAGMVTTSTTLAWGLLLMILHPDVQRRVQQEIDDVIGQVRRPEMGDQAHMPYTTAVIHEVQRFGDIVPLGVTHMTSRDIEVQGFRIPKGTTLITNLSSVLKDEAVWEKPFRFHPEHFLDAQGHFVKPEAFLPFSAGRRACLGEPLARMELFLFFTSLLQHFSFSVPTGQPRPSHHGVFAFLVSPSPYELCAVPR
Adrenergic α2A, sequence (P08913 whole entry): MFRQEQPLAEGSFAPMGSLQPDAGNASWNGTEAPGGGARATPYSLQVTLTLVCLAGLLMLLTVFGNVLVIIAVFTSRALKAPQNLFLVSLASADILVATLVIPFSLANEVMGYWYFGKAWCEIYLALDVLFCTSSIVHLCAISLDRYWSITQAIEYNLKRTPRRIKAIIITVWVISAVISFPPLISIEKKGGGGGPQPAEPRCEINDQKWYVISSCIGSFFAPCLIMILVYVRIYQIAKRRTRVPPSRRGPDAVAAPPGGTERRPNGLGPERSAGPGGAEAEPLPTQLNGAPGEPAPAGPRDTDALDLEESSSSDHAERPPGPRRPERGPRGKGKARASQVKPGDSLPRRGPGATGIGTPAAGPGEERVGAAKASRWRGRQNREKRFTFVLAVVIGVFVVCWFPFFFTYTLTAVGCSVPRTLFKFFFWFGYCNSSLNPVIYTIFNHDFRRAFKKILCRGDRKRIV

Cc1ccc2c(c1)c1c(n2CCc2ccccc2)CCN(C)C1 [AVN-101, 2,8-dimethyl-5-penethyl-2,3,4,5-tetra-hydro-1h-pyrido[[4,3-B]]indole hydrochloride]
IC50 (hKvLQT1-hminK (IKs)): 22500 nM | inhibition at 31.6 µM (hKvLQT1-hminK (IKs); [12]): 55% | Ki (Adrenergic α2A): 0.41 to 3.6 nM | increase in the QT interval over vehicle (guinea pigs): ≤ 10% | decrease in immobility time (BALB/c mice [1]): comparable to that observed with either Fluoxetine or Desipramine | Ki (5-HT5A receptor): 20.8 nM | Ki (Adrenergic α2B): 0.41 to 3.6 nM | anxiolytic effect (open/closed arm time and visits, defecations) (male BALB/c mice [2]): clear anxiolytic effects | effect on deficit in novel object recognition (male BALB/c mice [3]): partially reverse | IC50 (5-HT7 receptor): 0.28 nM | affinity higher than SB-742457 (5-HT7 receptor): ~4 orders of magnitude | Ki (5-HT1A receptor): > 30 nM | LD50 at 2 weeks ([4]; ip): 105 ± 5 mg/kg | LD50 at 2 weeks ([4]; po): 331 ± 101 mg/kg | Papp (Caco-2 permeability): 19 ± 1.8 ×10⁻⁶ cm/s | Papp B→A (Caco-2 permeability): 21 ± 2.1 ×10⁻⁶ cm/s | remaining at 0.5 h, 2 µM (CYP2D6): 0% | reversal of scopolamine-induced amnesia vs comparators (male BALB/c mice [5]; AVN-101 5 mg/kg IP): equal to or more effective than either memantine or tacrine | lowest dose with preventative effect on scopolamine-induced amnesic parameters (male BALB/c mice [5]; IP, scopolamine 0.3 mg/kg): 0.02 mg/kg | anti-amnesic dose (male BALB/c mice [5]; scopolamine model): 0.05 mg/kg | effect on MK-801-induced amnesia (BALB/c mice [6]; IP): dose-dependently prevented | anti-amnesic dose (BALB/c mice [6]; MK-801 model): 0.5 mg/kg | concentration in brain-containing chamber vs plasma chamber [7]: never exceeds that of the plasma chamber | remaining at 0.5 h, 2 µM (CYP1A2): 46% | binding (muscarinic M2 receptor): does not bind | k el ([8]; 1μM): 0.352 | Remaining quantity ([8]; 7.9 min): <1% | Remaining quantity ([8]; 30 min): <1% | half-life at 1 µM ([8]; rat, liver microsomes): 1.97 min | k el at 1 μM ([8]; rat, liver microsomes): 0.00558 s⁻¹ | microsomal CLint at 1 µM ([8]; rat, liver microsomes): 703 µL/min/mg | Blood plasma concentration (Dogs (beagles); 0.05 mg/kg IV infusion): 140 nM and 140 ± 20 nM | femoral SBP, down (Dogs (beagles); 0.5 mg/kg): 13% | Blood plasma concentration (Dogs (beagles); 0.5 mg/kg IV infusion): 990 nM and 990 ± 40 nM | femoral SBP, down (Dogs (beagles); 0.5 mg/kg, p < 0.05): 17 mm Hg | femoral SBP, down (Dogs (beagles); 2 mg/kg): 16% | Blood plasma concentration (Dogs (beagles); 2 mg/kg IV infusion): 3280 nM and 3280 ± 300 nM | shortening of QT (Dogs (beagles); 2.0 mg/kg, at 30 min): 15% | shortening of QTcV (Dogs (beagles); 2.0 mg/kg, at 30 min): 8% | femoral SBP, down (Dogs (beagles); 2 mg/kg, p < 0.05): 21 mm Hg | HR, up (Dogs (beagles); 10 mg/kg): 164% | aortic DBP, down (Dogs (beagles); 10 mg/kg): 13% | femoral BF, up (Dogs (beagles); 10 mg/kg): 27% | femoral DBP, down (Dogs (beagles); 10 mg/kg): 17% | femoral SBP, down (Dogs (beagles); 10 mg/kg): 11% | left ventricular DBP, down (Dogs (beagles); 10 mg/kg): 40% | reduction in QT (Dogs (beagles); 10.0 mg/kg): 30% | reduction in QTcV (Dogs (beagles); 10.0 mg/kg): 13% | Blood plasma concentration (Dogs (beagles); 10 mg/kg IV infusion): 11100 nM and 11100 ± 2150 nM | HR, up (Dogs (beagles); 10 mg/kg, p < 0.001): 118 bpm | aortic DBP, down (Dogs (beagles); 10 mg/kg, p < 0.05): 9 mmHg | femoral BF, up (Dogs (beagles); 10 mg/kg, p < 0.05): 35 mL/min | femoral DBP, down (Dogs (beagles); 10 mg/kg, p < 0.05): 12 mm Hg | left ventricular DBP, down (Dogs (beagles); 10 mg/kg, p < 0.05): 2 mmHg | femoral SBP, down (Dogs (beagles); 10 mg/kg, p > 0.05): 15 mm Hg | binding [9]: does not bind | residual amount of original compound [10]: 45% | Ki (histamine H2 receptor): 89 nM | binding [11]: does not bind | IC50 (hKv4.3-hKCh1P2.2 (Ito)): 14800 nM | inhibition at 31.6 µM (hKv4.3-hKCh1P2.2 (Ito); [12]): 66% | activity during unpunished rewards session (male Long Evans rats): no effect observed | activity during punished conflict rewards session (male Long Evans rats; compared to vehicle): significantly increased
